In ChEMBL document CHEMBL1140692, “Toward the development of chemoprevention agents. Part II: Chemo-enzymatic synthesis and anti-inflammatory activities of a new class of 5-amino-2-substitutedphenyl-1,3-dioxacycloalkanes” (Bioorg Med Chem, 2007):

How the values were obtained:
[1] = Inhibition of bovine brain PKC; parameters: species or system Bos taurus
Mus musculus [2] = experiment: Gastrointestinal toxicity in mouse assessed as tail bleeding time at 200 mg/kg, po after 30 mins; assay type: organism-based; parameters: dose 200 mg/kg, route oral; conditions: in vivo, 0.5 h
How it was run: (§1)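 Male mice (18–22 g) are dosed orally and compared with an NS group. At 30, 45, 60 and 90 min after dosing, each mouse is restrained in a tube holder and a 2-mm cut is made on the tail. Blood is wiped away every 30 s until flow stops, and the time to cessation is recorded.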

Mus musculus [3] = experiment: Gastrointestinal toxicity in mouse assessed as tail bleeding time at 200 mg/kg, po after 45 mins; assay type: organism-based; parameters: dose 200 mg/kg, route oral; conditions: in vivo, 0.75 h; how it was run: as §1
Mus musculus [4] = experiment: Gastrointestinal toxicity in mouse assessed as tail bleeding time at 200 mg/kg, po after 60 mins; assay type: organism-based; parameters: dose 200 mg/kg, route oral; conditions: in vivo, 1 h; how it was run: as §1
Mus musculus [5] = experiment: Gastrointestinal toxicity in mouse assessed as tail bleeding time at 200 mg/kg, po after 90 mins; assay type: organism-based; parameters: dose 200 mg/kg, route oral; conditions: in vivo, 1.5 h; how it was run: as §1
[6] = Permeability from apical to basolateral side of human Caco-2 cell membrane; assay type: ADME, cell-based
[7] = Permeability from basolateral to apical side of human Caco-2 cell membrane; assay type: ADME, cell-based
Caco-2 = experiment: Ratio of permeability from apical to basolateral side over basolateral to apical side of human Caco-2 cell membrane; assay type: ADME, cell-based

SMILES | IC50 [1] [mM] | Time (Mus musculus [2]) [s] | Time (Mus musculus [3]) [s] | Time (Mus musculus [4]) [s] | Time (Mus musculus [5]) [s] | Papp A→B [6] [×10⁻⁶ cm/s] | Papp B→A [7] [×10⁻⁶ cm/s] | Ratio (Caco-2)
O=C(Cc1ccccc1)N[C@H]1CO[C@H](c2ccc([N+](=O)[O-])cc2)OC1 | 2.85 | – | – | – | – | – | – | –
N[C@H]1CCCO[C@@H](c2ccc([N+](=O)[O-])cc2)OC1 | – | 118.6 | 119 | 118.4 | 117.6 | – | – | –
N[C@H]1CO[C@@H](c2ccc(Cl)cc2)OC1 | – | 118.5 | 118.9 | 120.9 | 119.4 | – | – | –
N[C@H]1CCCO[C@@H](c2cccc([N+](=O)[O-])c2)OC1 | – | 119.3 | 118.2 | 118.5 | 119.3 | – | – | –
N[C@H]1CCCO[C@H](c2ccc([N+](=O)[O-])cc2)OC1 | – | 118.6 | 120.3 | 118.5 | 117.7 | – | – | –
N[C@H]1CO[C@@H](c2ccccc2)OC1 | – | 119.2 | 118.8 | 117.6 | 118.7 | – | – | –
N[C@H]1CCCO[C@H](c2cccc([N+](=O)[O-])c2)OC1 | – | 117.8 | 117.9 | 121.5 | 118 | – | – | –
C[C@@H]1O[C@H](c2ccc([N+](=O)[O-])cc2)OC[C@H]1NC(=O)Cc1ccccc1 | – | – | – | – | – | 10.3 | 6.93 | 1.49
N[C@H]1CO[C@H](c2ccc([N+](=O)[O-])cc2)OC1 | – | 119.5 | 117.7 | 118.6 | 118.9 | – | – | –
N[C@H]1CCO[C@H](c2cccc([N+](=O)[O-])c2)OC1 | – | 117.9 | 118.6 | 119 | 118.5 | – | – | –
N[C@H]1CO[C@H](c2ccccc2)OC1 | – | 119.3 | 119.2 | 119.7 | 119.6 | – | – | –
O=C(Cc1ccccc1)N[C@H]1CCO[C@@H](c2ccc([N+](=O)[O-])cc2)OC1 | 2.98 | – | – | – | – | – | – | –
O=C(Cc1ccccc1)N[C@H]1CCO[C@H](c2cccc([N+](=O)[O-])c2)OC1 | 2.93 | – | – | – | – | – | – | –
N[C@H]1CO[C@@H](c2ccc([N+](=O)[O-])cc2)OC1 | – | 119.4 | 118.7 | 120.6 | 119.4 | – | – | –
N[C@H]1CCO[C@@H](c2ccc([N+](=O)[O-])cc2)OC1 | – | 117.8 | 118.5 | 117.9 | 117.2 | – | – | –
N[C@H]1CCO[C@@H](c2cccc([N+](=O)[O-])c2)OC1 | – | 120.1 | 118.7 | 118.5 | 118.6 | – | – | –
N[C@H]1CCO[C@H](c2ccc(Cl)cc2)OC1 | – | 117.9 | 118.5 | 119.2 | 118.6 | – | – | –
C[C@@H]1O[C@@H](c2ccc([N+](=O)[O-])cc2)OC[C@H]1NC(=O)Cc1ccccc1 | – | – | – | – | – | 10.4 | 6.98 | 1.49
Cc1ccc([C@H]2OC[C@H](N)CO2)cc1 | – | 118.5 | 119.2 | 119.5 | 117.8 | – | – | –
O=C(Cc1ccccc1)N[C@H]1CCO[C@H](c2ccc(Cl)cc2)OC1 | 2.92 | – | – | – | – | – | – | –
Cc1ccc([C@@H]2OC[C@@H](N)[C@H](C)O2)cc1 | – | 120.4 | 118.5 | 118.9 | 117.7 | – | – | –
O=C(Cc1ccccc1)N[C@H]1CCO[C@H](c2ccc([N+](=O)[O-])cc2)OC1 | 2.86 | – | – | – | – | – | – | –
C[C@@H]1O[C@@H](c2cccc([N+](=O)[O-])c2)OC[C@H]1N | – | 118.9 | 119.2 | 117.4 | 118.3 | – | – | –

SMILES | IC50 [1] [mM] | Time (Mus musculus [2]) [s] | Time (Mus musculus [3]) [s] | Time (Mus musculus [4]) [s] | Time (Mus musculus [5]) [s] | Papp A→B [6] [×10⁻⁶ cm/s] | Papp B→A [7] [×10⁻⁶ cm/s] | Ratio (Caco-2)
N[C@H]1CCO[C@@H](c2ccc(Cl)cc2)OC1 | – | 118.4 | 119.6 | 118.6 | 119 | – | – | –
C[C@@H]1O[C@H](c2cccc([N+](=O)[O-])c2)OC[C@H]1N | – | 118.9 | 118.2 | 119.5 | 118.2 | – | – | –
O=C(Cc1ccccc1)N[C@H]1CCO[C@@H](c2ccc(Cl)cc2)OC1 | 2.95 | – | – | – | – | – | – | –
O=C(Cc1ccccc1)N[C@H]1CO[C@@H](/C=C/c2ccccc2)OC1 | – | – | – | – | – | 8.97 | 7.87 | 1.14
Cc1ccc([C@H]2OC[C@@H](N)[C@H](C)O2)cc1 | – | 120.9 | 121 | 119.8 | 118.7 | – | – | –
O=C(Cc1ccccc1)N[C@H]1CO[C@H](/C=C/c2ccccc2)OC1 | – | – | – | – | – | 8.86 | 7.32 | 1.21
C[C@@H]1O[C@H](/C=C/c2ccccc2)OC[C@H]1NC(=O)Cc1ccccc1 | – | – | – | – | – | 8.8 | 7.15 | 1.23
O=C(Cc1ccccc1)N[C@H]1CO[C@@H](c2cccc([N+](=O)[O-])c2)OC1 | 2.81 | – | – | – | – | – | – | –
N[C@H]1CO[C@H](c2cccc([N+](=O)[O-])c2)OC1 | – | 118.8 | 118 | 118.4 | 118.7 | – | – | –
O=C(Cc1ccccc1)N[C@H]1CO[C@H](c2cccc([N+](=O)[O-])c2)OC1 | 2.9 | – | – | – | – | – | – | –
N[C@H]1CCCO[C@@H](c2ccc(Cl)cc2)OC1 | – | 119.4 | 117.5 | 118.4 | 117.8 | – | – | –
O=C(Cc1ccccc1)N[C@H]1CO[C@@H](c2ccc(Cl)cc2)OC1 | 2.69 | – | – | – | – | – | – | –
C[C@@H]1O[C@H](c2ccccc2)OC[C@H]1N | – | 118.7 | 118.9 | 118.6 | 118.9 | – | – | –
N[C@H]1CCO[C@H](c2ccc([N+](=O)[O-])cc2)OC1 | – | 118.5 | 119 | 118.6 | 117.9 | – | – | –
O=C(Cc1ccccc1)N[C@H]1CO[C@@H](c2ccc([N+](=O)[O-])cc2)OC1 | 2.77 | – | – | – | – | – | – | –
N[C@H]1CO[C@@H](c2cccc([N+](=O)[O-])c2)OC1 | – | 119.3 | 118.2 | 119.1 | 120.2 | – | – | –
O=C(Cc1ccccc1)N[C@H]1CO[C@H](c2ccc(Cl)cc2)OC1 | 2.71 | – | – | – | – | – | – | –
O=C(Cc1ccccc1)N[C@H]1CCO[C@@H](c2cccc([N+](=O)[O-])c2)OC1 | 3.01 | – | – | – | – | – | – | –
C[C@@H]1O[C@H](c2ccc(Cl)cc2)OC[C@H]1NC(=O)Cc1ccccc1 | – | – | – | – | – | 10.2 | 6.86 | 1.48
C[C@@H]1O[C@@H](c2ccc(Cl)cc2)OC[C@H]1NC(=O)Cc1ccccc1 | – | – | – | – | – | 10.2 | 7 | 1.46
N[C@H]1CO[C@H](c2ccc(Cl)cc2)OC1 | – | 119 | 118.9 | 118.7 | 119.6 | – | – | –
Cc1ccc([C@H]2OC[C@@H](N)CO2)cc1 | – | 118.3 | 119 | 118.7 | 118.4 | – | – | –
N[C@H]1CCCO[C@H](c2ccc(Cl)cc2)OC1 | – | 117.9 | 118.7 | 119.1 | 118.3 | – | – | –
